Test results from ChEMBL document CHEMBL3616444, “Design, synthesis and pharmacological evaluation of pyrimidobenzothiazole-3-carboxylate derivatives as selective L-type calcium channel blockers” (Bioorg Med Chem, 2015).

Assays:
[1] = test system: Rattus norvegicus; assay: Antihypertensive activity in Norwegian albino rat model of DOCA-salt-induced hypertension assessed as inhibition of systolic blood pressure at 10 mg/kg, po after 7 hrs by non-invasive tail cuff method relative to control; assay type: functional
Summary of the method: (§1)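 DOCA-salt hypertensive rats; systolic pressure by tail cuff after 10 mg/kg, recorded hourly from 0 to 10 h; percent inhibition computed. Data as mean ± SEM, repeated-measures ANOVA.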

[2] = Inhibition of porcine kidney ACE assessed as reduction in hippuryl-histidyl-leucine hydrolysis to hippuric acid release incubated for 30 mins high-throughput colorimetric method; set-up: species or system Sus scrofa
Summary of the method: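 Porcine kidney ACE in 1 M sodium borate buffer pH 8.2 with 0.3 M NaCl and 5 mM HHL substrate (stock); 37 °C for 30 min, stopped with 1 M HCl. Released hippuric acid complexed with pyridine and benzene sulfonyl chloride, cooled on ice, yellow colour read at 410 nm; IC50 from log plots, at least five determinations per concentration.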

[3] = target: Myosin light chain kinase, smooth muscle (Homo sapiens, UniProt Q15746); assay: Inhibition of MLCK (unknown origin) incubated for 15 mins using [gamma-32P]-ATP by scintillation counting method
Summary of the method: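 Active MLCK thawed on ice with kinase assay and dilution buffers and substrate; reaction with γ-32P-ATP incubated 15 min at 30 °C in a water bath, spotted on phosphocellulose P81 paper, washed three times ~10 min in 1% phosphoric acid. Radioactivity by scintillation counting, blank-corrected cpm converted to specific activity (nmol/min/mg); IC50 from log plots, at least five determinations per concentration.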

[4] = test system: Rattus norvegicus; assay: Antihypertensive activity in Norwegian albino rat model of DOCA-salt-induced hypertension assessed as inhibition of systolic blood pressure at 10 mg/kg, po after 1 hr by non-invasive tail cuff method relative to control; assay type: functional; summary of the method: as §1
[5] = test system: Rattus norvegicus; assay: Antihypertensive activity in Norwegian albino rat model of DOCA-salt-induced hypertension assessed as inhibition of systolic blood pressure at 10 mg/kg, po after 5 hrs by non-invasive tail cuff method relative to control; assay type: functional; summary of the method: as §1
[6] = test system: Rattus norvegicus; assay: Antihypertensive activity in Norwegian albino rat model of DOCA-salt-induced hypertension assessed as inhibition of systolic blood pressure at 10 mg/kg, po after 9 hrs by non-invasive tail cuff method relative to control; assay type: functional; summary of the method: as §1
[7] = test system: Rattus norvegicus; assay: Antihypertensive activity in Norwegian albino rat model of DOCA-salt-induced hypertension assessed as inhibition of systolic blood pressure at 10 mg/kg, po after 3 hrs by non-invasive tail cuff method relative to control; assay type: functional; summary of the method: as §1
[8] = test system: Rattus norvegicus; assay: Antihypertensive activity in Norwegian albino rat model of DOCA-salt-induced hypertension assessed as inhibition of systolic blood pressure at 10 mg/kg, po after 4 hrs by non-invasive tail cuff method relative to control; assay type: functional; summary of the method: as §1
[9] = test system: Rattus norvegicus; assay: Antihypertensive activity in Norwegian albino rat model of DOCA-salt-induced hypertension assessed as inhibition of systolic blood pressure at 10 mg/kg, po after 6 hrs by non-invasive tail cuff method relative to control; assay type: functional; summary of the method: as §1
[10] = test system: Rattus norvegicus; assay: Antihypertensive activity in Norwegian albino rat model of DOCA-salt-induced hypertension assessed as inhibition of systolic blood pressure at 10 mg/kg, po after 2 hrs by non-invasive tail cuff method relative to control; assay type: functional; summary of the method: as §1
[11] = test system: Rattus norvegicus; assay: Antihypertensive activity in Norwegian albino rat model of DOCA-salt-induced hypertension assessed as inhibition of systolic blood pressure at 10 mg/kg, po after 8 hrs by non-invasive tail cuff method relative to control; assay type: functional; summary of the method: as §1
[12] = test system: Rattus norvegicus; assay: Antihypertensive activity in Norwegian albino rat model of DOCA-salt-induced hypertension assessed as inhibition of systolic blood pressure at 10 mg/kg, po after 10 hrs by non-invasive tail cuff method relative to control; assay type: functional; summary of the method: as §1
[13] = test system: Rattus norvegicus; assay: Gastrointestinal toxicity in Norwegian rat assessed as ulcerative index at 50 mg/kg, po after 17 hrs; assay type: organism-based; conditions: in vivo

Myosin light chain kinase, smooth muscle, sequence (Q15746 whole entry): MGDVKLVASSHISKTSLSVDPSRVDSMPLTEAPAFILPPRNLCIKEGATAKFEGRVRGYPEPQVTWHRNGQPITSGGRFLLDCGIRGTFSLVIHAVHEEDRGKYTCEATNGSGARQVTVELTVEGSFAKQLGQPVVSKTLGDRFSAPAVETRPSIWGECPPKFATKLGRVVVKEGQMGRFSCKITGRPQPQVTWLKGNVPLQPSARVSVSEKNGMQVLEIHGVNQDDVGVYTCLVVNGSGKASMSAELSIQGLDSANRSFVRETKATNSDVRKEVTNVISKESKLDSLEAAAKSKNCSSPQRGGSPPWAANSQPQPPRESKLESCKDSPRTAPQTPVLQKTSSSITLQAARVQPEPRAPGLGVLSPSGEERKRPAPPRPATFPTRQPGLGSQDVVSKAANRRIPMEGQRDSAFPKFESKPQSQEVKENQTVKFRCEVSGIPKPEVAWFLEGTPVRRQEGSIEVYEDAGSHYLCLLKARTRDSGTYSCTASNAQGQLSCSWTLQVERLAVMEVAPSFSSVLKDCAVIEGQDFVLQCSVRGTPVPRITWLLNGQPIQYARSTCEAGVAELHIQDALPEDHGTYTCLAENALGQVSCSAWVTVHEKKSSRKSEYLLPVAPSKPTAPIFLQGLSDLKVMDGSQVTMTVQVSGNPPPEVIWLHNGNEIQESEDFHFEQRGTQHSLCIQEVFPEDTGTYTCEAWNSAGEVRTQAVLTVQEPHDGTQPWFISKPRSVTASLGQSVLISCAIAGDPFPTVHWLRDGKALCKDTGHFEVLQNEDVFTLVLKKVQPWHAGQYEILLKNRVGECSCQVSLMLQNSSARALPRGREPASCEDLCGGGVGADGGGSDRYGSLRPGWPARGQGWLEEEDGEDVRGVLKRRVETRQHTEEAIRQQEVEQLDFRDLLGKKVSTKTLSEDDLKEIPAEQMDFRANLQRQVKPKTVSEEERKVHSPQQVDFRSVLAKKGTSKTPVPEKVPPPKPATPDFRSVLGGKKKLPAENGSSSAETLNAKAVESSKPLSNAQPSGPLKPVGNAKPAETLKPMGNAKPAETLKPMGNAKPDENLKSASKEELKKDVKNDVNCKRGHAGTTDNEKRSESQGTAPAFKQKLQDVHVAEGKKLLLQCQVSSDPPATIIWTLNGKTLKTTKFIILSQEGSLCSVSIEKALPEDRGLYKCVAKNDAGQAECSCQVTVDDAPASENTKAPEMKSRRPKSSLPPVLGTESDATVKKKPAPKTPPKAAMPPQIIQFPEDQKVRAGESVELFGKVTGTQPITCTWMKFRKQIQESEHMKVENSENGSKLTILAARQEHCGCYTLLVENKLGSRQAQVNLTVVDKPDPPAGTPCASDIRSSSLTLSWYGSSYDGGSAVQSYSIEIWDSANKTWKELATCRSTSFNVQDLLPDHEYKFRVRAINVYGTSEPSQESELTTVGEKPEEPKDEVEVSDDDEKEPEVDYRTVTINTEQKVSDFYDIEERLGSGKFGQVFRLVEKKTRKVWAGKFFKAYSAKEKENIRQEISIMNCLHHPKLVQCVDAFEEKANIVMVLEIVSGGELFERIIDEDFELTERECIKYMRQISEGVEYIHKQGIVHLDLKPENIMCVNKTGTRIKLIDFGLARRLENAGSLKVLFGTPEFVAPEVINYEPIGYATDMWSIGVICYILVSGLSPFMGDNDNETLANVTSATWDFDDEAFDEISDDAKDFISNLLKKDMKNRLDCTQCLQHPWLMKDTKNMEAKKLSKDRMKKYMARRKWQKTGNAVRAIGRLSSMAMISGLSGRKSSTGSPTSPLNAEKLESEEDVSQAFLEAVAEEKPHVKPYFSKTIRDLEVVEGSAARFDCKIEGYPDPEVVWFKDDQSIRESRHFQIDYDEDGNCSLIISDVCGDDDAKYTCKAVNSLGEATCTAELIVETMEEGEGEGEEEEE

Structure (SMILES) | inhibition in vivo at 10 mg/kg [1] [%] | IC50 [2] [µM] | IC50 ([3]; read-out: IC50) [µM] | inhibition in vivo at 10 mg/kg [4] [%] | inhibition in vivo at 10 mg/kg [5] [%] | inhibition in vivo at 10 mg/kg [6] [%] | inhibition in vivo at 10 mg/kg [7] [%] | inhibition in vivo at 10 mg/kg [8] [%] | inhibition in vivo at 10 mg/kg [9] [%] | inhibition in vivo at 10 mg/kg [10] [%] | inhibition in vivo at 10 mg/kg [11] [%] | inhibition in vivo at 10 mg/kg [12] [%] | IC50 ([3]; read-out: pIC50 (converted)) [µM] | UI [13]
Cc1cc(C)nc(Nc2nc3ccccc3s2)n1 | 8.44 | > 100 | > 100 | 0.44 | 5.33 | 8.89 | 0.44 | 1.33 | 7.11 | 0 | 8.44 | 8.89 | – | –
CC(=O)c1c(C)nc(Nc2nc3ccccc3s2)nc1C | 7.52 | > 100 | > 100 | 0.88 | 5.31 | 7.96 | 0.88 | 2.21 | 7.08 | 0.44 | 7.52 | 8.41 | – | –
CCOC(=O)C1=C(C)NC(OC)N(CC(=O)c2ccc(OC)cc2)C1c1ccc(Cl)cc1 (configuration not stated) | – | > 100 | 18.2 | – | – | – | – | – | – | – | – | – | 5490 | –
COC(=O)C1=C(C)N=C2Sc3ccccc3N2C1c1ccccc1Cl (configuration not stated) | 27 | > 100 | 9.8 | 1.77 | 22.6 | 31.4 | 14.6 | 18.1 | 24.8 | 2.65 | 28.8 | 33.6 | 10200 | –
COC(=O)C1=C(C)N=C2Sc3ccccc3N2C1c1ccccc1O (configuration not stated) | 36.6 | > 100 | 4.3 | 3.57 | 26.3 | 43.8 | 19.6 | 24.1 | 33 | 8.48 | 42 | 46.4 | 23300 | –
COC(=O)C1=C(C)N=C2Sc3ccccc3N2C1c1ccc(O)cc1 (configuration not stated) | 38.2 | > 100 | 4.21 | 3.51 | 29.4 | 40.8 | 19.7 | 25.4 | 34.2 | 7.89 | 39.5 | 42.1 | 23800 | –
COC(=O)C1=C(C)N=C2Sc3ccccc3N2C1c1ccc(N(C)C)cc1 (configuration not stated) | 27 | > 100 | 4.37 | 1.77 | 22.6 | 31.4 | 14.6 | 18.1 | 24.8 | 2.65 | 28.8 | 33.6 | 22900 | –
CCOC(=O)C1=C(C)N=C2Sc3ccccc3N2C1c1ccccc1Cl (configuration not stated) | 27 | > 100 | 10.8 | 1.77 | 22.6 | 31.4 | 14.6 | 18.1 | 24.8 | 2.65 | 28.8 | 33.6 | 9260 | –
CCc1nc(Nc2nc3ccccc3s2)nc(C)c1C(C)=O | 8 | > 100 | > 100 | 0.44 | 6.22 | 8.44 | 0.44 | 1.33 | 7.56 | 0 | 8 | 8.89 | – | –
CCOC(=O)C1=C(C)NC(OC)N(CC(=O)c2ccc(Cl)cc2)C1c1ccc(Cl)cc1 (configuration not stated) | – | > 100 | 41.3 | – | – | – | – | – | – | – | – | – | 2420 | –
CCOC(=O)C1=C(C)NC(OC)N(CC(=O)c2ccc(Cl)cc2)C1c1ccc(O)cc1 (configuration not stated) | – | > 100 | 15.2 | – | – | – | – | – | – | – | – | – | 6580 | –
CCOC(=O)C1=C(C)NC(OC)N(CC(=O)c2ccc(OC)cc2)C1c1ccc(O)cc1 (configuration not stated) | – | > 100 | 9.8 | – | – | – | – | – | – | – | – | – | 10.2 | –
CCOC(=O)C1=C(C)NC(OC)N(CC(=O)c2ccc(OC)cc2)C1c1ccc(OC)cc1 (configuration not stated) | – | > 100 | 4.1 | – | – | – | – | – | – | – | – | – | 24.4 | –
CCOC(=O)C1=C(C)NC(OC)N(CC(=O)c2ccccc2)C1c1ccc(Cl)cc1 (configuration not stated) | – | > 100 | 31.3 | – | – | – | – | – | – | – | – | – | 3190 | –
CCOC(=O)C1=C(C)NC(OC)N(CC(=O)c2ccccc2)C1c1ccc(C)cc1 (configuration not stated) | – | > 100 | 19.2 | – | – | – | – | – | – | – | – | – | 5210 | –
CCOC(=O)C1=C(C)NC(OC)N(CC(=O)c2ccc(OC)cc2)C1c1ccc(C)cc1 (configuration not stated) | – | > 100 | 5.1 | – | – | – | – | – | – | – | – | – | 19.6 | –
CCOC(=O)C1=C(C)NC(OC)N(CC(=O)c2ccc(Cl)cc2)C1c1ccc(OC)cc1 (configuration not stated) | – | > 100 | 30.3 | – | – | – | – | – | – | – | – | – | 3300 | –
CCOC(=O)C1=C(C)NC(OC)N(CC(=O)c2ccc(Cl)cc2)C1c1ccc(C)cc1 (configuration not stated) | – | > 100 | 29.2 | – | – | – | – | – | – | – | – | – | 3420 | –
CCOC(=O)C1=C(C)NC(OC)N(CC(=O)c2ccccc2)C1c1ccccc1 (configuration not stated) | – | > 100 | 23.3 | – | – | – | – | – | – | – | – | – | 4290 | –
CCOC(=O)C1=C(C)NC(OC)N(CC(=O)c2ccc(Cl)cc2)C1c1ccccc1 (configuration not stated) | – | > 100 | 33.3 | – | – | – | – | – | – | – | – | – | 3000 | –
CCOC(=O)C1=C(C)NC(OC)N(CC(=O)c2ccccc2)C1c1ccc(OC)cc1 (configuration not stated) | – | > 100 | 7.4 | – | – | – | – | – | – | – | – | – | 13.5 | –
CCOC(=O)C1=C(C)NC(OC)N(CC(=O)c2ccc(OC)cc2)C1c1ccccc1 (configuration not stated) | – | > 100 | 13.3 | – | – | – | – | – | – | – | – | – | 7.52 | –
CCOC(=O)C1=C(C)NC(OC)N(CC(=O)c2ccccc2)C1c1ccc(O)cc1 (configuration not stated) | – | > 100 | 10.2 | – | – | – | – | – | – | – | – | – | 9.8 | –
CC(C)Cc1ccc(C(C)C(=O)O)cc1 (configuration not stated) [IBUPROFEN] | – | – | – | – | – | – | – | – | – | – | – | – | – | 1.97
